Converted amounts (≈) assume the structure as drawn. The source made the active and inactive calls. The calls are words filed in the database; no cut-off is given here.
Key:
[1] = fT>MIC in neutropenic mouse infected with Pseudomonas aeruginosa isolate 988 at 500 mg administered as 4 hr infusion; assay type: functional
How it was run: (§1)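 Mouse fT>MIC was modelled with first-order one-compartment serum PK and 25.2% binding. Mice were neutropenic (cyclophosphamide) with uranyl nitrate renal impairment. Subcutaneous doses were 5.5, 2.25, 4.5, 4.5, 4.5, 4.5, 0.75, 0.375 mg/kg at 0, 0.5, 1.5, 2.5, 3.5, 4.5, 6, 7.5 h per 8-h interval over 24 h.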

Pseudomonas aeruginosa [2] = assay: Antibacterial activity against Pseudomonas aeruginosa isolate 886 by microdilution method; assay type: functional
[3] = fT>MIC in human infected with Pseudomonas aeruginosa isolate 935 at 500 mg administered as 4 hr infusion; assay type: functional
Pseudomonas aeruginosa [4] = assay: Antibacterial activity against Pseudomonas aeruginosa isolate 936 by microdilution method; assay type: functional
[5] = fT>MIC in human infected with Pseudomonas aeruginosa isolate 1060 at 500 mg administered as 4 hr infusion; assay type: functional
Pseudomonas aeruginosa [6] = assay: Antibacterial activity against Pseudomonas aeruginosa isolate 1060 by fractionation study; assay type: functional
Pseudomonas aeruginosa [7] = assay: Antibacterial activity against Pseudomonas aeruginosa isolate 968 by microdilution method; assay type: functional
[8] = fT>MIC in neutropenic mouse infected with Pseudomonas aeruginosa isolate 1005 at 500 mg administered as 1 hr infusion; assay type: functional
[9] = AUC in healthy human at 500 mg administered as 4 hr infusion; assay type: ADME, organism-based; conditions: plasma, iv
[10] = Elimination rate constant in Pseudomonas aeruginosa ATCC 27853 infected neutropenic ICR mouse at 50 mg/kg, sc administered as single dose 2 hrs postinfection; assay type: ADME, organism-based; design: dose 50 mg/kg, route subcutaneous; conditions: in vivo
How it was run: (§2)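 Neutropenic mice (cyclophosphamide ip 150 and 100 mg/kg, 4 and 1 days before inoculation) with uranyl nitrate 5 mg/kg ip 3 days before, for renal impairment. Thigh infection with ATCC 27853 at 10⁶ CFU/ml, 0.1 ml per thigh. Single sc doses 2 h later. Intracardiac blood from 6–12 mice per time point, eight time points over 4 h. Serum assayed by HPLC (linear 0.5–40 μg/ml). One-compartment first-order fit.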

[11] = fT>MIC in neutropenic mouse infected with Pseudomonas aeruginosa isolate 968 at 500 mg administered as 4 hr infusion; assay type: functional; how it was run: as §1
[12] = fT>MIC in human infected with Pseudomonas aeruginosa isolate 968 at 500 mg administered as 4 hr infusion; assay type: functional
[13] = Elimination rate constant in Pseudomonas aeruginosa ATCC 27853 infected neutropenic ICR mouse at 150 mg/kg, sc administered as single dose 2 hrs postinfection; assay type: ADME, organism-based; design: dose 150 mg/kg, route subcutaneous; conditions: in vivo; how it was run: as §2
[14] = fT>MIC in human infected with Pseudomonas aeruginosa isolate 968 at 500 mg administered as 1 hr infusion; assay type: functional
[15] = Clearance in Pseudomonas aeruginosa ATCC 27853 infected neutropenic ICR mouse at 50 mg/kg, sc administered as single dose 2 hrs postinfection; assay type: ADME, organism-based; design: dose 50 mg/kg, route subcutaneous; conditions: in vivo; how it was run: as §2
[16] = fT>MIC in neutropenic mouse infected with Pseudomonas aeruginosa isolate 869 at 500 mg administered as 4 hr infusion; assay type: functional; how it was run: as §1
[17] = fT>MIC in human infected with Pseudomonas aeruginosa isolate 1055 at 500 mg administered as 4 hr infusion; assay type: functional
[18] = fT>MIC in neutropenic mouse infected with Pseudomonas aeruginosa isolate 1050 at 500 mg administered as 1 hr infusion; assay type: functional
How it was run: (§3)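 Free-drug time above MIC simulated from one-compartment mouse serum PK (25.2% protein binding). The mice were cyclophosphamide-neutropenic and uranyl nitrate-renally impaired. Regimen was subcutaneous 10, 15, 2.5, 1.25, 0.5, 0.25 mg/kg at 0, 0.5, 2.5, 4, 5.5, 7 h, repeated every 8 h over 24 h.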

[19] = fT>MIC in human infected with Pseudomonas aeruginosa isolate 869 at 500 mg administered as 1 hr infusion; assay type: functional
[20] = fT>MIC in neutropenic mouse infected with Pseudomonas aeruginosa isolate 1052 at 500 mg administered as 1 hr infusion; assay type: functional; how it was run: as §3
[21] = fT>MIC in human infected with Pseudomonas aeruginosa isolate 1058 at 500 mg administered as 4 hr infusion; assay type: functional
Pseudomonas aeruginosa [22] = assay: Antibacterial activity against Pseudomonas aeruginosa isolate 1082 by microdilution method; assay type: functional
How it was run: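 CLSI broth microdilution in cation-adjusted Mueller-Hinton broth (20–25 mg/liter Ca, 10–12.5 mg/liter Mg). Standard inoculum 10⁵ CFU/ml, incubated in ambient air. Clinical hospital isolates.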

[23] = fT>MIC in neutropenic mouse infected with Pseudomonas aeruginosa isolate 931 at 500 mg administered as 1 hr infusion; assay type: functional; how it was run: as §3
[24] = fT>MIC in neutropenic mouse infected with Pseudomonas aeruginosa isolate 1005 at 500 mg administered as 4 hr infusion; assay type: functional
[25] = AUC in healthy human at 500 mg administered as 1 hr infusion; assay type: ADME, organism-based; conditions: plasma, iv
[26] = AUC (0 to 24 hrs) in Pseudomonas aeruginosa ATCC 27853 infected neutropenic ICR mouse at 10 mg/kg, sc administered as single dose 2 hrs postinfection; assay type: ADME, organism-based; design: time < 24 hr, dose 10 mg/kg, route subcutaneous; conditions: plasma; how it was run: as §2
[27] = Cmax in Pseudomonas aeruginosa ATCC 27853 infected neutropenic ICR mouse at 5.5, 2.25, 4.5, 4.5, 4.5, 4.5, 0.75, and 0.375 mg/kg given at 0, 0.5, 1.5, 2.5, 3.5, 4.5, 6, and 7.5 h over 24 h; assay type: ADME, organism-based; design: dose 0.375 mg/kg; conditions: in vivo
[28] = fT>MIC in neutropenic mouse infected with Pseudomonas aeruginosa isolate 1060 at 500 mg administered as 4 hr infusion; assay type: functional; how it was run: as §1
[29] = fT>MIC in neutropenic mouse infected with Pseudomonas aeruginosa isolate 944 at 500 mg administered as 1 hr infusion; assay type: functional; how it was run: as §3
[30] = Cmax in Pseudomonas aeruginosa ATCC 27853 infected neutropenic ICR mouse at 150 mg/kg, sc administered as single dose 2 hrs postinfection by HPLC; assay type: ADME, organism-based; design: dose 150 mg/kg, route subcutaneous; conditions: in vivo; how it was run: as §2
[31] = fT>MIC in neutropenic mouse infected with Pseudomonas aeruginosa isolate 906 at 500 mg administered as 1 hr infusion; assay type: functional; how it was run: as §3
[32] = fT>MIC in human infected with Pseudomonas aeruginosa isolate 1062 at 500 mg administered as 4 hr infusion; assay type: functional
[33] = fT>MIC in human infected with Pseudomonas aeruginosa isolate 1082 at 500 mg administered as 4 hr infusion; assay type: functional
[34] = fT>MIC in human infected with Pseudomonas aeruginosa isolate 935 at 500 mg administered as 1 hr infusion; assay type: functional
[35] = fT>MIC in neutropenic mouse infected with Pseudomonas aeruginosa isolate 886 at 500 mg administered as 4 hr infusion; assay type: functional; how it was run: as §1
Pseudomonas aeruginosa [36] = assay: Antibacterial activity against Pseudomonas aeruginosa isolate at 8 to 16 ug/ml after 24 hrs; assay type: functional, organism-based
[37] = fT>MIC in human infected with Pseudomonas aeruginosa isolate 1036 at 500 mg administered as 1 hr infusion; assay type: functional
[38] = fT>MIC in human infected with Pseudomonas aeruginosa isolate 1006 at 500 mg administered as 1 hr infusion; assay type: functional
[39] = fT>MIC in human infected with Pseudomonas aeruginosa isolate 931 at 500 mg administered as 1 hr infusion; assay type: functional
Pseudomonas aeruginosa [40] = assay: Antibacterial activity against Pseudomonas aeruginosa isolate 993 by microdilution method; assay type: functional

C[C@@H](O)[C@H]1C(=O)N2C(C(=O)O)=C(S[C@@H]3CN[C@H](CNS(N)(=O)=O)C3)[C@H](C)[C@H]12 [DORIPENEM]
fT>MIC [1]: 0%
MIC (Pseudomonas aeruginosa [2]): 0.25 µg/mL (≈ 0.595 µM)
fT>MIC [3]: 80%
MIC (Pseudomonas aeruginosa [4]): 8 µg/mL (≈ 19 µM)
fT>MIC [5]: 55%
MIC (Pseudomonas aeruginosa [6]): 2.75 µg/mL (≈ 6.54 µM)
MIC (Pseudomonas aeruginosa [7]): 16 µg/mL (≈ 38 µM)
fT>MIC [8]: 55%
AUC at 4 h [9]: 32400 ng·h/mL
k el at 2 h [10]: 0.000567 s⁻¹
fT>MIC [11]: 0%
fT>MIC [12]: 0%
k el at 2 h [13]: 0.000433 s⁻¹
fT>MIC [14]: 7.5%
CL/F [15]: 13.1 mL/min/kg
fT>MIC [16]: 100%
fT>MIC [17]: 95%
fT>MIC [18]: 30%
fT>MIC [19]: 90%
fT>MIC [20]: 55%
fT>MIC [21]: 65%
MIC (Pseudomonas aeruginosa [22]): 1 µg/mL (≈ 2.38 µM)
fT>MIC [23]: 30%
fT>MIC [24]: 82.5%
AUC at 1 h [25]: 32600 ng·h/mL
AUC(0-t) at 24 h [26]: 13500 ng·h/mL
Cmax [27]: 7.99 µg/mL
fT>MIC [28]: 52.5%
fT>MIC [29]: 30%
Cmax [30]: 194 µg/mL
fT>MIC [31]: 42.5%
fT>MIC [32]: 95%
fT>MIC [33]: 80%
fT>MIC [34]: 55%
fT>MIC [35]: 100%
Activity (Pseudomonas aeruginosa [36]): inactive
fT>MIC [37]: 40%
fT>MIC [38]: 17.5%
fT>MIC [39]: 27.5%
MIC (Pseudomonas aeruginosa [40]): 0.125 µg/mL (≈ 0.297 µM)
